Results: ChEMBL document CHEMBL3352028, “SAR studies on tetrahydroisoquinoline derivatives: the role of flexibility and bioisosterism to raise potency and selectivity toward P-glycoprotein” (J Med Chem, 2014)

Experiments:
[1] = biological target: Multidrug resistance-associated protein 1 (Homo sapiens, UniProt P33527); test: Inhibition of MRP1 (unknown origin) over-expressed in MDCK cells assessed as calcein accumulation incubated for 30 mins prior to Calcein-AM addition measured after 30 mins by fluorescence assay; assay type: cell-based
How it was run: (§1)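 MDCK-MDR1 or MDCK-MRP1 cells at 50 000 cells/well, confluent overnight. Compounds in culture medium for 30 min at 37 °C, then Calcein-AM added (2.5 μM final) for a further 30 min. Washed three times with ice-cold PBS, fluorescence read at ex 485, em 535 nm. Percent increase over untreated basal level fitted against log dose to give EC50.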

[2] = biological target: T1, Broad substrate specificity ATP-binding cassette transporter ABCG2 (Homo sapiens, UniProt Q9UNQ0); test: Inhibition of BCRP (unknown origin) over-expressed in MDCK cells assessed as Hoechst 33342 accumulation incubated for 30 mins prior to Hoechst 33342 addition measured after 30 mins by fluorescence assay; assay type: cell-based; conditions: 0.5 h
T1 sequence (Q9UNQ0 whole entry): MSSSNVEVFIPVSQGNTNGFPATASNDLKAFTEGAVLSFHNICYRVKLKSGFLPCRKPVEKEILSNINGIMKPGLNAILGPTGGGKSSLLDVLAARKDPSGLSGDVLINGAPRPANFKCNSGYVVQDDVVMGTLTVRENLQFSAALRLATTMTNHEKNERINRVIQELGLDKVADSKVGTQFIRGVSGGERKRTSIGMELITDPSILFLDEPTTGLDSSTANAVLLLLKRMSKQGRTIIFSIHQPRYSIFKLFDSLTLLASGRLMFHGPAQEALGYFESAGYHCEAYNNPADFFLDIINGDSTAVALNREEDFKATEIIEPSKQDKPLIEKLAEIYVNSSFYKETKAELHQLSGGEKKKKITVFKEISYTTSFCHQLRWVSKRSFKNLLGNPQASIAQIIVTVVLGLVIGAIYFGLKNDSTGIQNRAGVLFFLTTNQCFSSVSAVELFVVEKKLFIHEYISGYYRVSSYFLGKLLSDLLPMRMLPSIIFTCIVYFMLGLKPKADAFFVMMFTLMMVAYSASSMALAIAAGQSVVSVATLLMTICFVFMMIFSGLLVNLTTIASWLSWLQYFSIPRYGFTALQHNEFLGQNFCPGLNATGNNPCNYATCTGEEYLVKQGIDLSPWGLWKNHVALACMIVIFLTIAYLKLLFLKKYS
How it was run: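 MDCK-BCRP cells at 30 000 cells/well, confluent overnight. Compounds in culture medium for 30 min at 37 °C, then Hoechst 33342 added (8 μM final) for 30 min. Cells fixed 20 min in 4% PFA protected from light, washed three times with ice-cold PBS, fluorescence read at ex 340/35, em 485/20 nm. Increase over untreated basal level fitted against log dose to give EC50.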

[3] = Efflux ratio of apparent permeability from basolateral to apical side over apical to basolateral side in human Caco2 cells at 100 uM after 120 mins by UV-Vis spectrophotometry; assay type: ADME, cell-based; conditions: Caco-2
How it was run: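 Caco-2 cells seeded at 10 000 cells/well and grown 21 days, medium changed every 48 h for 6 days then daily; TEER checked before and after, generally >1000 Ω. Monolayers preincubated twice in HBSS (pH 7.4) 30 min at 37 °C. Drug at 100 μM in HBSS on apical or basolateral side, 120 min at 37 °C. Both sides sampled, drug quantified by UV-vis against a calibration curve. Papp computed from acceptor concentration, volume, membrane area (0.11 cm2) and time (7200 s). Ratio taken as B→A over A→B.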

[4] = biological target: ATP-dependent translocase ABCB1 (Homo sapiens, UniProt P08183); test: Inhibition of MDR1 (unknown origin) over-expressed in MDCK cells assessed as calcein accumulation incubated for 30 mins prior to Calcein-AM addition measured after 30 mins by fluorescence assay; assay type: cell-based; how it was run: as §1
Sequence of ATP-dependent translocase ABCB1 (P08183 whole entry): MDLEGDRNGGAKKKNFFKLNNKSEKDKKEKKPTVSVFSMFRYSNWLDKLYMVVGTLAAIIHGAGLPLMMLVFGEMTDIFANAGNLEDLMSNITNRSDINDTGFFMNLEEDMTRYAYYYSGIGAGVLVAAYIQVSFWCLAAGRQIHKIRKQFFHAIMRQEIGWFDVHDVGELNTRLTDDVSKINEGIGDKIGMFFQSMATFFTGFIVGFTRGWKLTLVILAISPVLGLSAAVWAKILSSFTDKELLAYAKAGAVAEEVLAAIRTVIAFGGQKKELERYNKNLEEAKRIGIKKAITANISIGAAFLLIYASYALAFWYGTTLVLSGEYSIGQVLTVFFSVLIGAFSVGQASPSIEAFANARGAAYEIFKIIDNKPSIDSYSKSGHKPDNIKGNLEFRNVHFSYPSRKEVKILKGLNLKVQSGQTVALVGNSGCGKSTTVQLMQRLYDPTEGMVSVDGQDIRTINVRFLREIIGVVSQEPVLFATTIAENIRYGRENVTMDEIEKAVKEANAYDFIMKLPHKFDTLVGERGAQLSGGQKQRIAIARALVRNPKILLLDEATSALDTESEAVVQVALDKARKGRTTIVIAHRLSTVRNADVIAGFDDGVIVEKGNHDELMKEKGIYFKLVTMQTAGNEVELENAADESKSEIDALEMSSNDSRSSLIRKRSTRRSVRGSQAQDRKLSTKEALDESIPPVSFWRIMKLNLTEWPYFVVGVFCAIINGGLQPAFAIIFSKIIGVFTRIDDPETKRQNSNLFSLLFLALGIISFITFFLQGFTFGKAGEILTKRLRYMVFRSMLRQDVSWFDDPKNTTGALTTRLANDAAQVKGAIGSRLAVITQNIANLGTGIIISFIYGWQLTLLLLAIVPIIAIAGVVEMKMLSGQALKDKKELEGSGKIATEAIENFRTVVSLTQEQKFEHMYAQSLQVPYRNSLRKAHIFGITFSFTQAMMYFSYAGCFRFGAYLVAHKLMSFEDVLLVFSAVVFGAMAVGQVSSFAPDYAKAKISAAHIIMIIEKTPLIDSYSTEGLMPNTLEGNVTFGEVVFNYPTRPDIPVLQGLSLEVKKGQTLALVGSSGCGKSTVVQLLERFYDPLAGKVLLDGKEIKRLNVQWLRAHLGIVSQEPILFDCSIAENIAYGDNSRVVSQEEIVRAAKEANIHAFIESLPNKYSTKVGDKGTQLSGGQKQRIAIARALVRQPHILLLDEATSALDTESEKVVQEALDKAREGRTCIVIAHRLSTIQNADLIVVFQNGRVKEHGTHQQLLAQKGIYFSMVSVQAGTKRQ

Sequence of Multidrug resistance-associated protein 1 (P33527 whole entry): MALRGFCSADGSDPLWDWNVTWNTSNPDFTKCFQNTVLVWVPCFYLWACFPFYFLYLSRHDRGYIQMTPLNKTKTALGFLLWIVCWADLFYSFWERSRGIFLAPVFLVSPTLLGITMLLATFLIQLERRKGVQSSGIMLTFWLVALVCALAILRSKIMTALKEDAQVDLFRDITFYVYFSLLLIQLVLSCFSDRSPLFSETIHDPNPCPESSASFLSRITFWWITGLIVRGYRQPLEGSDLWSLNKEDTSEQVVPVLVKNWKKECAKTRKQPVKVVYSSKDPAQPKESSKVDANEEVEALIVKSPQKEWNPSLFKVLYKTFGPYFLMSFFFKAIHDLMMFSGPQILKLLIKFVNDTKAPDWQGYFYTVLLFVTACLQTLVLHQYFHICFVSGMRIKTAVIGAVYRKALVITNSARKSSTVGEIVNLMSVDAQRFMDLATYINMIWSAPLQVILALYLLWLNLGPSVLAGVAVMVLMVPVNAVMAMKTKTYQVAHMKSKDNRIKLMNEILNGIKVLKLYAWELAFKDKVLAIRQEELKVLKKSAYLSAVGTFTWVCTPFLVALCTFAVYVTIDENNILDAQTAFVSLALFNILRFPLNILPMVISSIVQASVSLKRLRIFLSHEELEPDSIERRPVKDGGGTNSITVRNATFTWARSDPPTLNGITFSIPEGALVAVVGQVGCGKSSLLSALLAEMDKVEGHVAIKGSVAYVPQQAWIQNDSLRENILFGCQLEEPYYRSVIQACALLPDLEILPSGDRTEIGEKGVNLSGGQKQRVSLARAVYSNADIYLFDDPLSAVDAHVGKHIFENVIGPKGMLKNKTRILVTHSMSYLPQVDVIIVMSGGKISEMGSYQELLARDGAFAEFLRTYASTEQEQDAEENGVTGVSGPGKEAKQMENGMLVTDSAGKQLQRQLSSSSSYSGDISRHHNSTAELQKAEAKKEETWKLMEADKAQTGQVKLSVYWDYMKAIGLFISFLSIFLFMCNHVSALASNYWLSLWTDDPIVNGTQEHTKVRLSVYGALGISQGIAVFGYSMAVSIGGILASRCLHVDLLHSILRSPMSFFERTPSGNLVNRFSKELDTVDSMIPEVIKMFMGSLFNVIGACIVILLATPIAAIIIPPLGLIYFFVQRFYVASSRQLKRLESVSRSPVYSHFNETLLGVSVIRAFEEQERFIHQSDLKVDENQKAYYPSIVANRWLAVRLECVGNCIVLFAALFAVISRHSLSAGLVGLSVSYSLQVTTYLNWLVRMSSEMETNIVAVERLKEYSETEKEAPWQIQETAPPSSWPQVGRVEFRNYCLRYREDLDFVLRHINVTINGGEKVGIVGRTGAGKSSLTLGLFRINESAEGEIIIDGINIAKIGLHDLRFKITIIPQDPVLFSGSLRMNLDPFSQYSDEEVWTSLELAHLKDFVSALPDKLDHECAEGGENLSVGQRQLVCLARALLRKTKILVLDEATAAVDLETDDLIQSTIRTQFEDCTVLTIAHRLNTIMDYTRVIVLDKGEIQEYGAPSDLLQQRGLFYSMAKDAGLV

SMILES	EC50 ([1]; mdck)	inhibition (INH) [2]	efflux ratio at 2 h, 100 µM [3]	EC50 ([4]; read-out: EC50) [nM]	EC50 ([1]; read-out: EC50) [nM]	EC50 ([4]; mdck)
COc1ccc(-c2ccc(OCCCCN3CCc4cc(OC)c(OC)cc4C3)cc2)cc1	Not Active	Not Active	6.6	4		
COc1cccc(-c2ccccc2CCN2CCc3cc(OC)c(OC)cc3C2)c1		Not Active	4.1	69	23000	
COc1ccc(-c2ccc3c(c2)C=C(CCN2CCc4cc(OC)c(OC)cc4C2)CO3)cc1	Not Active	Not Active	4.9	1200		
COc1cc2c(cc1OC)CN(CCc1ccc(-c3ccc(F)cc3)cc1)CC2	Not Active	Not Active	3.8	2000		
COc1cc2c(cc1OC)CN(CCc1ccccc1-c1cccc(O)c1)CC2	Not Active	Not Active	3.2	230		
COc1ccc(-c2ccc(CN3CCc4cc(OC)c(OC)cc4C3)cc2)cc1	Not Active		4.4			
COc1ccc(-c2ccc(OCCN3CCc4cc(OC)c(OC)cc4C3)cc2)cc1	Not Active	Not Active	47	930		
COc1cc2c(cc1OC)CN(C(=O)c1ccc(-c3ccc(O)cc3)o1)CC2	Not Active	Not Active	4.5	6400		
COc1ccc(-c2ccc(NCCCN3CCc4cc(OC)c(OC)cc4C3)cc2)cc1	Not Active	Not Active	2.2	1800		
COc1cc2c(cc1OC)CN(Cc1ccc(-c3ccc(O)cc3)cc1)CC2				9300		
COc1cc2c(cc1OC)CN(CCCCOc1ccc(-c3ccc(O)cc3)cc1)CC2	Not Active	Not Active	1.5			Not Active
COc1ccc(-c2ccc(CN3CCc4cc(OC)c(OC)cc4C3)o2)cc1	Not Active	Not Active	3.7	4300		
COc1ccc(-c2ccc3c(c2)C=C(CC(=O)N2CCc4cc(OC)c(OC)cc4C2)CO3)cc1	Not Active	Not Active	3.2	5800		
COc1cc2c(cc1OC)CN(CCCC1CCCc3c(OC)cccc31)CC2 (stereo not drawn)	Not Active		4.4			
COc1ccc(-c2ccc(CCN3CCc4cc(OC)c(OC)cc4C3)cc2)cc1	Not Active	Not Active	38	570		
COc1ccc(-c2ccc(CC(=O)N3CCc4cc(OC)c(OC)cc4C3)cc2)cc1		Not Active	3.9	800	10000	
COc1cc2c(cc1OC)CN(Cc1ccc(-c3ccc(F)cc3)cc1)CC2	Not Active	Not Active	3.8	4900		
COc1ccc(-c2ccc(C(=O)N3CCc4cc(OC)c(OC)cc4C3)o2)cc1	Not Active	Not Active	5.2	910		
COc1ccc(-c2ccc(OCCCN3CCc4cc(OC)c(OC)cc4C3)cc2)cc1	Not Active	Not Active	7.9	1300		
COc1cc2c(cc1OC)CN(Cc1ccc(-c3ccc(O)cc3)o1)CC2	Not Active	Not Active	5.7	8100		
